How the values were obtained:
[1] = Cytotoxicity against human HEK293 cells assessed as cell survival at 20 uM by SRB assay; type: cell-based; details: read-out: Survival
Outline: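 293/NFκB-luc cells seeded 2 × 10^4/well and grown 48 h. Run in parallel with the reporter assay: fresh medium, samples plus TNF-α 2 ng/mL for 6 h. Fixed with 20% TCA at 4 °C for 30 min, stained with 0.4% SRB in 1% acetic acid for 30 min at room temperature. Dye solubilised in 10 mM Tris base (pH 10), OD read at 515 nm, percent survival calculated.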

[2] = Inhibition of TNFalpha-induced NFkappaB (unknown origin) activation expressed in HEK293 cells after 6 hrs by luciferase reporter gene assay; type: cell-based; details: Homo sapiens, HEK293, 6 h
Outline: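 HEK293 cells stably transfected with luciferase reporter under multiple NF-κB response elements, seeded 2 × 10^4/well, grown 48 h in DMEM/10% FBS/2 mM glutamine. Medium replaced; cells given test substances plus human recombinant TNF-α 2 ng/mL (0.14 nM) for 6 h, lysed, frozen −80 °C overnight, luciferase luminescence read. Percent inhibition; IC50 from dilution series (top 20 μM), each tested three times, curve-fitted.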

[3] = tested on: HEK293; assay: Inhibition of TNFalpha-induced NFkappaB (unknown origin) activation expressed in HEK293 cells at 20 uM after 6 hrs by luciferase reporter gene assay; type: cell-based; details: Homo sapiens
Outline: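 HEK293 cells stably carrying an NF-κB response element–luciferase construct (hygromycin-selected). Seeded 2 × 10^4/well in DMEM with 10% FBS, antibiotics and 2 mM L-glutamine, grown 48 h. Fresh medium, then samples with recombinant human TNF-α 2 ng/mL (0.14 nM) for 6 h. Cells lysed, frozen overnight at −80 °C, luciferase luminescence read, percent inhibition calculated. TPCK positive control.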

[4] = Cytotoxicity against mouse RAW264.7 cells assessed as cell survival at 20 ug/mL by SRB assay; type: cell-based; details: read-out: Survival
Outline: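 RAW 264.7 cells run under the NO assay conditions (30 min sample pretreatment, then 1 μg/mL LPS for 20 h). Cells fixed with 10% TCA and stained with 0.4% SRB in 1% acetic acid. Bound dye dissolved in 10 mM Tris and OD read at 515 nm.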

[5] = tested on: RAW264.7; assay: Cancer chemopreventive activity in mouse RAW264.7 cells assessed as inhibition of LPS-induced nitric oxide production treated 30 mins before LPS challenge measured after 20 hrs by Griess reagent assay
[6] = tested on: RAW264.7; assay: Cancer chemopreventive activity in mouse RAW264.7 cells assessed as inhibition of LPS-induced nitric oxide production at 20 ug/mL treated 30 mins before LPS challenge measured after 20 hrs by Griess reagent assay
[7] = tested on: HEK293; assay: Cytotoxicity against human HEK293 cells assessed as cell survival by SRB assay; type: cell-based
Outline: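 293/NFκB-luc cells (HEK293 stably carrying NF-κB-response-element luciferase reporter) seeded 2 × 10^4/well, grown 48 h in DMEM/10% FBS; treated with samples plus TNF-α 2 ng/mL (0.14 nM) for 6 h. Then TCA-fixed (20%, 4 °C, 30 min), stained 0.4% SRB in 1% acetic acid, dye solubilized in 10 mM Tris base pH 10; OD 515 nm; percent survival at 20 μM.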

SMILES	viability at 20 µM [1]	IC50 [2]	inhibition [3]	viability at 20 ug/mL [4]	IC50 [5]	inhibition at 20 µg/mL [6]	IC50 [7]
CC1=C(C)C(=O)O[C@@H]([C@](C)(O)C2=CC[C@@]3(O)[C@@H]4CC=C5CC=CC(=O)[C@]5(C)[C@H]4CC[C@]23C)C1	100%	5.7 µM	90.2%	100%	10.4 µM	69.1%	–
CC1=C(C)C(=O)O[C@@H]([C@](C)(O)[C@]2(O)CC[C@@]3(O)[C@@H]4CC=C5CC=CC(=O)[C@]5(C)[C@H]4CC[C@]23C)C1 [WITHANOLIDE F]	100%	5.7 µM	90.8%	100%	10.9 µM	84.6%	–
CC1=C(CO)C(=O)O[C@@H]([C@](C)(O)[C@]2(O)CC[C@@]3(O)[C@@H]4CC=C5CC=CC(=O)[C@]5(C)[C@H]4CC[C@]23C)C1	88.6%	1.6 µM	90.1%	100%	6.9 µM	95.1%	–
CC1=C(CO)C(=O)O[C@@H]([C@](C)(O)[C@@]2(O)CC[C@H]3[C@@H]4CC=C5CC=CC(=O)[C@]5(C)[C@H]4CC[C@@]32C)C1 [WITHACOAGULIN G]	93.2%	11.8 µM	90.1%	96.7%	1.9 µM	100%	–
CC1=C(CO)C(=O)O[C@@H]([C@](C)(O)[C@H]2CC=C3[C@@H]4CC=C5CC=CC(=O)[C@]5(C)[C@H]4CC[C@@]32C)C1	48.3%	12.4 µM	88.6%	100%	38.2 µM	76.3%	–
CC1=C(C)C(=O)O[C@@H]([C@](C)(O)[C@H]2CC[C@@]3(O)[C@@H]4CC=C5CC=CC(=O)[C@]5(C)[C@H]4CC[C@]23C)C1	71.9%	12.3 µM	86.9%	100%	37.5 µM	88.5%	–
Cc1ccc(S(=O)(=O)/C=C/C#N)cc1	–	5 µM	–	–	–	–	–
CC1=C(C)C(=O)O[C@@H]([C@](C)(O)[C@@]2(O)CC[C@]3(O)[C@@H]4CC=C5C=CCC(=O)[C@]5(C)[C@H]4CC[C@]23C)C1 [WITHACOAGULIN I]	89.4%	8.8 µM	89.9%	100%	29 µM	69.8%	–
CC1=C(CO)C(=O)O[C@@H]([C@](C)(O)[C@H]2CC[C@@]3(O)[C@@H]4CC=C5CC=CC(=O)[C@]5(C)[C@H]4CC[C@]23C)C1	100%	7 µM	92.8%	100%	–	31.4%	–
Cc1ccc(S(=O)(=O)N[C@@H](Cc2ccccc2)C(=O)CCl)cc1 [TPCK]	–	10.8 µM	–	–	–	–	3.8 µM
CC1=C(CO)C(=O)O[C@@H]([C@](C)(O)[C@@]2(O)CC=C3[C@@H]4CC=C5CC=CC(=O)[C@]5(C)[C@H]4CC[C@@]32C)C1 [WITHACOAGULIN H]	90.3%	5 µM	98.3%	70.4%	3.1 µM	100%	–

Reference: ChEMBL document CHEMBL2331521, “Biologically active withanolides from Withania coagulans” (J Nat Prod, 2013)
